Results as given in ChEMBL document CHEMBL1131440, “Synthesis and potent antifolate activity and cytotoxicity of B-ring deaza analogues of the nonpolyglutamatable dihydrofolate reductase inhibitor Nalpha-(4-amino-4-deoxypteroyl)-Ndelta-hemiphthaloyl- L-ornithine (PT523)” (J Med Chem, 1998).

Columns and labels:
Dihydrofolate reductase = target: T1, Dihydrofolate reductase (Homo sapiens, UniProt P00374); test: Compound was evaluated for the inhibition of Dihydrofolate reductase at concentration ranged from 0.15-0.50 uM
T1 sequence (P00374 whole entry): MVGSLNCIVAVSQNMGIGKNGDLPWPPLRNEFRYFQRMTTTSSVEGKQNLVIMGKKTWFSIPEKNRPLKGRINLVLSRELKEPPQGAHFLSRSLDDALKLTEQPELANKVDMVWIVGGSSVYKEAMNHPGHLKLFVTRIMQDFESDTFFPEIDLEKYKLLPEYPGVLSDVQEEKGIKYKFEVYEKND

[1] = Compound was tested for in vitro antitumor activity, using SCC25 human head and neck squamous carcinoma cells; assay type: functional; conditions: SCC-25
Summary of the method: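 Clonogenic assay: SCC25 cells exposed to graded drug concentrations for 72 h at 37 °C, 5% CO2, in DMEM with 10% FBS and hydrocortisone ([…]). Then replated as single cells at drug-dependent densities and grown in drug-free medium 10-14 days. Colonies stained with crystal violet; only colonies of ≥50 cells scored. IC50 is mean ± SD of ≥3 assays on different days.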

Hs-578T = test: Compound was evaluated for in vitro activity against Hs 578.T breast cancer cell lines (Human tumor cells ); assay type: functional, cell-based
Summary of the method: (§1)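 NCI Developmental Therapeutics Program human tumor cell panel; drug exposure in 96-well plates for the last 48 h of a 72-h incubation, then cells stained for total protein with sulforhodamine B per the standard NCI protocol. Data supplied by NCI.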

SF-539 = test: Compound was evaluated for in vitro activity against SF-539 CNS cell lines (Human tumor cells ); assay type: functional, cell-based
Summary of the method: (§2)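 Total protein then stained with sulforhodamine B following the standard NCI protocol. Data supplied by the NCI Developmental Therapeutics Program.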

HCT-15 = test: Compound was evaluated for in vitro activity against HCT-15 Colon cell lines (Human tumor cells ); assay type: functional, cell-based; summary of the method: as §1
ACHN = test: Compound was evaluated for in vitro activity against ACHN kidney cell lines (Human tumor cells ); assay type: functional, cell-based; summary of the method: as §1
MDA-MB-435 = test: Compound was evaluated for in vitro activity against MDA-MB-435 breast cancer cell lines (Human tumor cells ); assay type: functional, cell-based; summary of the method: as §1
UACC-257 = test: Compound was evaluated for in vitro activity against UACC-257 Melanoma cell lines (Human tumor cells ); assay type: functional, cell-based; summary of the method: as §1
A498 = test: Compound was evaluated for in vitro activity against A498 kidney cell lines (Human tumor cells ); assay type: functional, cell-based; summary of the method: as §1
SR = test: Compound was evaluated for in vitro activity against SR leukemia cell lines (Human tumor cells ); assay type: functional, cell-based; summary of the method: as §1
NCI-H23 = test: Compound was evaluated for in vitro activity against NCI-H23 lung cancer cell lines (Human tumor cells ); assay type: functional, cell-based; summary of the method: as §1
BT-549 = test: Compound was evaluated for in vitro activity against BT-549 breast cancer cell lines (Human tumor cells ); assay type: functional, cell-based; summary of the method: as §1
M14 = test: Compound was evaluated for in vitro activity against M14 Melanoma cell lines (Human tumor cells ); assay type: functional, cell-based; summary of the method: as §1
OVCAR-3 = test: Compound was evaluated for in vitro activity against OVCAR-3 Ovary cell lines (Human tumor cells ); assay type: functional, cell-based; summary of the method: as §2
U-251 = test: Compound was evaluated for in vitro activity against U251 CNS cell lines (Human tumor cells ); assay type: functional, cell-based; summary of the method: as §1
RPMI-8226 = test: Compound was evaluated for in vitro activity against RPMI-8226 leukemia cell lines (Human tumor cells ); assay type: functional, cell-based; summary of the method: as §1
HCT-116 = test: Compound was evaluated for in vitro activity against HCT116 Colon cell lines (Human tumor cells ); assay type: functional, cell-based; summary of the method: as §1
SK-MEL-5 = test: Compound was evaluated for in vitro activity against SK-MEL-5 Melanoma cell lines (Human tumor cells ); assay type: functional, cell-based; summary of the method: as §1
786-0 = test: Compound was evaluated for in vitro activity against 786-0 kidney cell lines (Human tumor cells ); assay type: functional, cell-based; summary of the method: as §1
SK-MEL-2 = test: Compound was evaluated for in vitro activity against SK-MEL-2 Melanoma cell lines (Human tumor cells ); assay type: functional, cell-based; summary of the method: as §1
SF-268 = test: Compound was evaluated for in vitro activity against SF-268 CNS cell lines (Human tumor cells ); assay type: functional, cell-based; summary of the method: as §1
OVCAR-4 = test: Compound was evaluated for in vitro activity against OVCAR-4 Ovary cell lines (Human tumor cells ); assay type: functional, cell-based; summary of the method: as §1
NCI-H226 = test: Compound was evaluated for in vitro activity against NCI-H226 lung cancer cell lines (Human tumor cells ); assay type: functional, cell-based; summary of the method: as §1
K562 = test: Compound was evaluated for in vitro activity against K562 leukemia cell lines (Human tumor cells ); assay type: functional, cell-based; summary of the method: as §1
OVCAR-5 = test: Compound was evaluated for in vitro activity against OVCAR-5 Ovary cell lines (Human tumor cells ); assay type: functional, cell-based; summary of the method: as §1
TK-10 = test: Compound was evaluated for in vitro activity against TK-10 kidney cell lines (Human tumor cells ); assay type: functional, cell-based; summary of the method: as §1
CCRF-CEM = test: Compound was evaluated for in vitro activity against CCRF-CEM leukemia cell lines (Human tumor cells ); assay type: functional, cell-based; summary of the method: as §1
KM12 = test: Compound was evaluated for in vitro activity against KM-12 Colon cell lines (Human tumor cells ); assay type: functional, cell-based; summary of the method: as §1
A549 = test: Compound was evaluated for in vitro activity against A549/ATCC lung cancer cell lines (Human tumor cells )
HCC 2998 = test: Compound was evaluated for in vitro activity against HCC2998 Colon cell lines (Human tumor cells ); assay type: functional, cell-based; summary of the method: as §1
NCI-H522 = test: Compound was evaluated for in vitro activity against NCI-H522 lung cancer cell lines (Human tumor cells ); assay type: functional, cell-based; summary of the method: as §1
NCI-H460 = test: Compound was evaluated for in vitro activity against NCI-H460 lung cancer cell lines (Human tumor cells ); assay type: functional, cell-based; summary of the method: as §1
UACC-62 = test: Compound was evaluated for in vitro activity against UACC-62 Melanoma cell lines (Human tumor cells ); assay type: functional, cell-based; summary of the method: as §1
SF-295 = test: Compound was evaluated for in vitro activity against SF-295 CNS cell lines (Human tumor cells ); assay type: functional, cell-based; summary of the method: as §1
HL-60 = test: Compound was evaluated for in vitro activity against HL-60(TB) leukemia cell lines (Human tumor cells ); assay type: functional, cell-based; summary of the method: as §1
SNB- = test: Compound was evaluated for in vitro activity against […] CNS cell lines (Human tumor cells ); assay type: functional, cell-based; summary of the method: as §1
MOLT-4 = test: Compound was evaluated for in vitro activity against MOLT-4 leukemia cell lines (Human tumor cells ); assay type: functional, cell-based; summary of the method: as §1
LOX IMVI = test: Compound was evaluated for in vitro activity against LOXIMV1 Melanoma cell lines (Human tumor cells ); assay type: functional, cell-based; summary of the method: as §2
T47D = test: Compound was evaluated for in vitro activity against T-47D breast cancer cell lines (Human tumor cells ); assay type: functional, cell-based; summary of the method: as §1
HOP-92 = test: Compound was evaluated for in vitro activity against HOP-92 lung cancer cell lines (Human tumor cells ); assay type: functional, cell-based; summary of the method: as §1
RXF 393 = test: Compound was evaluated for in vitro activity against RXF-393 kidney cell lines (Human tumor cells ); assay type: functional, cell-based; summary of the method: as §1
OVCAR-8 = test: Compound was evaluated for in vitro activity against OVCAR-8 Ovary cell lines (Human tumor cells ); assay type: functional, cell-based; summary of the method: as §1
PC-3 = test: Compound was evaluated for in vitro activity against PC-3 prostate cell lines (Human tumor cells ); assay type: functional, cell-based; summary of the method: as §1
IGROV-1 = test: Compound was evaluated for in vitro activity against IGROV1 Ovary cell lines (Human tumor cells ); assay type: functional, cell-based; summary of the method: as §1

Work on `Nc1nc(N)c2cc(CNc3ccc(C(=O)NC(CCCNC(=O)c4ccccc4C(=O)O)C(=O)O)cc3)cnc2n1` (stereo unspecified) yielded a Ki (Dihydrofolate reductase) of 0.00041 nM and an IC50 [1] of 1.8 nM.
With `Nc1nc(N)c2nc(CNc3ccc(C(=O)NC(CCCNC(=O)c4ccccc4C(=O)O)C(=O)O)cc3)cnc2n1` (stereo unspecified) the IC50 (Hs-578T) was greater than 100 nM, the IC50 (SF-539) was 2.3 nM and the IC50 (HCT-15) was 0.6 nM. It also gave an IC50 (ACHN) of 0.81 nM, an IC50 (MDA-MB-435) of 3.1 nM and an IC50 (UACC-257) of 25 nM. For the same compound, the IC50 (A498) was greater than 1000 nM, the IC50 (SR) was 0.42 nM and the IC50 (NCI-H23) was 2.6 nM. For the same compound, the IC50 (BT-549) was greater than 1000 nM, the IC50 (M14) was greater than 100 nM and the IC50 (OVCAR-3) was 46 nM. The IC50 (U-251) was 5.2 nM, the Ki (Dihydrofolate reductase) was 0.00035 nM and the IC50 (RPMI-8226) was greater than 100 nM. The IC50 (HCT-116) was 0.18 nM, the IC50 (SK-MEL-5) was 4.7 nM and the IC50 (786-0) was 0.5 nM. It also gave an IC50 (SK-MEL-2) greater than 100 nM, an IC50 (SF-268) of 0.73 nM and an IC50 (OVCAR-4) greater than 100 nM. For the same compound, the IC50 (NCI-H226) was greater than 100 nM, the IC50 [1] was 1.8 nM and the IC50 (K562) was 0.3 nM. The IC50 (OVCAR-5) was 1 nM, the IC50 (TK-10) was 9.6 nM and the IC50 (CCRF-CEM) was 1.5 nM. For the same compound, the IC50 (KM12) was 2.2 nM, the IC50 (A549) was 0.57 nM and the IC50 (HCC 2998) was 1.3 nM. It also gave an IC50 (NCI-H522) of 6.5 nM, an IC50 (NCI-H460) of 0.43 nM and an IC50 (UACC-62) of 0.56 nM. It also gave an IC50 (SF-295) of 0.51 nM, an IC50 (HL-60) of 0.41 nM and an IC50 (SNB-) greater than 100 nM. The IC50 (MOLT-4) was 5.2 nM, the IC50 (LOX IMVI) was 0.23 nM and the IC50 (T47D) was greater than 1000 nM. It also gave an IC50 (HOP-92) of 7.5 nM, an IC50 (RXF 393) of 8.6 nM and an IC50 (OVCAR-8) of 0.53 nM. For the same compound, the IC50 (PC-3) was greater than 100 nM and the IC50 (IGROV-1) was greater than 100 nM.
